Data as given in ChEMBL document CHEMBL1681730, “17,20-lyase inhibitors. Part 4: design, synthesis and structure-activity relationships of naphthylmethylimidazole derivatives as novel 17,20-lyase inhibitors” (Bioorg Med Chem, 2011).

Assays:
[1] = target: T1, Steroid 17-alpha-hydroxylase/17,20 lyase (Homo sapiens, UniProt P05093); experiment: Inhibition of 17,20 lyase activity in human
T1 sequence (P05093 whole entry): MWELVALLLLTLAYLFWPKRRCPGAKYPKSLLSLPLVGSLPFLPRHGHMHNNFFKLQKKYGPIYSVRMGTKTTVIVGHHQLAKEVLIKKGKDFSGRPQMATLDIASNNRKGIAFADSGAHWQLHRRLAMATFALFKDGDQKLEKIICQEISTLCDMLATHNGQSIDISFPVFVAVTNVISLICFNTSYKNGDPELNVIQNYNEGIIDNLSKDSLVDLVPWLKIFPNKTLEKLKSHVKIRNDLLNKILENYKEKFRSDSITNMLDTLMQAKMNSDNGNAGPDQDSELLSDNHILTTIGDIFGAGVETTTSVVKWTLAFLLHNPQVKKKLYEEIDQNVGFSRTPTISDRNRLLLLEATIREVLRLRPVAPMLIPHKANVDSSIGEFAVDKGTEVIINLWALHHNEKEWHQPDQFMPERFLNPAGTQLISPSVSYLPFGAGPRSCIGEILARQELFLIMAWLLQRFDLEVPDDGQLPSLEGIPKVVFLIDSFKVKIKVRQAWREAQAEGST
Outline: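 Recombinant P450c17 (0.5 pmol) with cytochrome b5 (0.5 pmol) and NADPH-P450 reductase (20.8 ng) in 75 mM phosphate pH 7.4 with 1 mM MgCl2. Substrate 10 nM [1,2-3H]-17α-hydroxypregnenolone, 5 mM NADPH, compound 1–1000 nM. Incubated 15 min at 37 °C, ethyl acetate extraction, DHEA separated from substrate by silica TLC (cyclohexane–ethyl acetate 3:2). IC50 taken as 50% reduction in product.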

[2] = target: T2, Steroid 17-alpha-hydroxylase/17,20 lyase (Rattus norvegicus, UniProt P11715); experiment: Inhibition of 17,20 lyase activity in Sprague-Dawley rat testicular microsomes; set-up: species or system Testis
T2 sequence (P11715 whole entry): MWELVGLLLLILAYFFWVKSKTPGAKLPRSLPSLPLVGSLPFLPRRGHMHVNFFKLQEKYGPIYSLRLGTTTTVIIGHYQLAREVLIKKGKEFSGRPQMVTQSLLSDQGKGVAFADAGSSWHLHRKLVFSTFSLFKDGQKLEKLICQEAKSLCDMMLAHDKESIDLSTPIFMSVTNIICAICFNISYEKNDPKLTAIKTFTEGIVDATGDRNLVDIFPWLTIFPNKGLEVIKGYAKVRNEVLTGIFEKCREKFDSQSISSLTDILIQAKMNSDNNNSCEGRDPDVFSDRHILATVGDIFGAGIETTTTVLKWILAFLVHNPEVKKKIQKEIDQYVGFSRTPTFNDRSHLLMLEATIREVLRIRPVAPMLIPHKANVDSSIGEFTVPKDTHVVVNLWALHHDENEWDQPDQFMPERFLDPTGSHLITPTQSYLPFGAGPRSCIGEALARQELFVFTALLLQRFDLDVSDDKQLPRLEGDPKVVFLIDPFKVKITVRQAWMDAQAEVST
Outline: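 Testicular microsomes from 13-week-old male SD rats (7 µg protein) in 75 mM phosphate buffer, pH 7.4, with 10 nM [1,2-3H]-17α-hydroxyprogesterone, 5 mM NADPH, and 1–1000 nM test compound (all final). Compounds were diluted in DMF and then in water. Incubation ran 15 min at 37 °C and was stopped with ethyl acetate. IC50 is the concentration that halves product formation.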

[3] = organism: Homo sapiens; experiment: Ratio of IC50 for human CYP3A4 to IC50 for human 17,20-lyase
Outline: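 Two assays. Human 17,20-lyase: recombinant P450c17 (0.5 pmol) with cytochrome b5 and NADPH-P450 reductase, 10 nM [1,2-3H]-17α-hydroxypregnenolone, 5 mM NADPH, 1 mM MgCl2, pH 7.4 phosphate, 1–1000 nM compound, 15 min at 37 °C. DHEA separated by TLC, IC50 calculated. CYP3A4: recombinant enzyme, 100 μM testosterone, NADPH-regenerating system, 30 min at 37 °C, 6-hydroxytestosterone measured by HPLC.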

[4] = target: Cytochrome P450 3A4 (Homo sapiens, UniProt P08684); experiment: Inhibition of human CYP3A4; format: ADME
[5] = system: Cynomolgus monkey; experiment: Antiandrogenic activity in cynomolgus monkey assessed as reduction serum DHEA level at 1 mg/kg, po at 4 hrs (reference value: 105.7 +/- 4.2%); format: functional, Macaca fascicularis; set-up: scale not given: the % may be the effect or the level left
Outline: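 Adult male cynomolgus monkeys (23 ± 2 °C, 12:12 h light/dark) given a single oral 1 mg/kg dose as a suspension in 0.5% methylcellulose. Serum collected just before dosing and at 4 and 8 h, stored at −30 °C, and assayed by RIA. Values expressed as % of the 0 h level, mean ± SD, n = 3. Dunnett test against vehicle.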

[6] = system: Cynomolgus monkey; experiment: Antiandrogenic activity in cynomolgus monkey assessed as reduction serum DHEA level at 1 mg/kg, po at 8 hrs (reference value: 38.5 +/- 18.4%); format: functional, Macaca fascicularis; set-up: scale not given: the % may be the effect or the level left
[7] = system: Cynomolgus monkey; experiment: Antiandrogenic activity in cynomolgus monkey assessed as reduction serum testosterone level at 1 mg/kg, po at 8 hrs (reference value: 68.5 +/- 27.3%); format: functional, Macaca fascicularis; set-up: scale not given: the % may be the effect or the level left
[8] = system: Cynomolgus monkey; experiment: Antiandrogenic activity in cynomolgus monkey assessed as reduction serum testosterone level at 1 mg/kg, po at 4 hrs (reference value: 89.1 +/- 15.6%); format: functional, Macaca fascicularis; set-up: scale not given: the % may be the effect or the level left
[9] = target: T3, Cytochrome P450c11B3 (Rattus norvegicus, UniProt Q64546); experiment: Inhibition of 11-hydroxylase activity in Sprague-Dawley rat adrenal gland; format: tissue-based
T3 sequence (Q64546 whole entry): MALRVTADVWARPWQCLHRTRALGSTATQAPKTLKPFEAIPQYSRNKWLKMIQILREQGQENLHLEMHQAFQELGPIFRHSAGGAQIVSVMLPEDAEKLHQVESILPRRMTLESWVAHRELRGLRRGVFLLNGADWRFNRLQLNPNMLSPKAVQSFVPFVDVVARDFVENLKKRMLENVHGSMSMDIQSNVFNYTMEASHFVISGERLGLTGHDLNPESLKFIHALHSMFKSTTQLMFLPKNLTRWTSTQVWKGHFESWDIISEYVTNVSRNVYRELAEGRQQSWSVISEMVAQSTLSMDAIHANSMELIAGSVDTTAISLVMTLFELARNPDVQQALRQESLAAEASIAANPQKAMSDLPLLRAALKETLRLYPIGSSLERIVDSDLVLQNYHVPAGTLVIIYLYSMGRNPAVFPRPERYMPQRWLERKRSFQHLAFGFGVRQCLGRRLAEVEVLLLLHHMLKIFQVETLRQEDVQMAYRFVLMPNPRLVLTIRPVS
Outline: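 Mitochondrial fraction from SD rat adrenal glands, 4 µg protein, in 200 mM mannitol, 4.5 mM HEPES, 2.3 mM K phosphate pH 7.4, 0.1 mM EDTA, 0.03% BSA, 4.5 mM NADPH, 11 mM CaCl2. Substrate 10 nM [1,2-3H]-11-deoxycortisol. Test compound 1–1000 nM, diluted in DMF. Incubated 30 min at 37 °C, stopped with ethyl acetate. Final concentrations.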

Sequence of Cytochrome P450 3A4 (P08684 whole entry): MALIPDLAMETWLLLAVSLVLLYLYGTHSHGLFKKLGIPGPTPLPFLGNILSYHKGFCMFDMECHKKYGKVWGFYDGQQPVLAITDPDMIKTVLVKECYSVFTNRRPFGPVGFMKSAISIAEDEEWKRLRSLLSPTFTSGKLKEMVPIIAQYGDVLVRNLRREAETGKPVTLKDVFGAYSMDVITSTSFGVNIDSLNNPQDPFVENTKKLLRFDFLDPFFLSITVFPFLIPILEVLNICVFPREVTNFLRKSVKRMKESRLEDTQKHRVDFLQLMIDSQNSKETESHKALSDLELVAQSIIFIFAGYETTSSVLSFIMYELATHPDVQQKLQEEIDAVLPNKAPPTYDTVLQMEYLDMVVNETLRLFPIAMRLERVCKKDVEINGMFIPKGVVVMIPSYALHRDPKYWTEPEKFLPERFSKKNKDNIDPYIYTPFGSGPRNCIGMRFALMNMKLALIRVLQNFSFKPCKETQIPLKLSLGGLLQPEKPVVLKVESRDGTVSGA

IC50 [1] [nM]	Ratio IC50 [3]	IC50 [4] [nM]	IC50 [9] [nM]	SMILES	IC50 [2] [nM]	Activity [5] [%]	Activity [6] [%]	Activity [7] [%]	Activity [8] [%]
36	< 28	< 1000		CNC(=O)Nc1ccc2cc(C(O)(c3c[nH]cn3)C(C)C)ccc2c1 (racemic)	11				
38		3400		CCCNC(=O)c1ccc2cc(C(O)(c3cnc[nH]3)C(C)C)ccc2c1 (racemic)	13				
200		> 10000		CNC(=O)c1ccc2cc(C(O)(c3cnc[nH]3)C(C)C)ccc2c1Cl (racemic)	91				
28	< 36	< 1000		COc1ccc2cc([C@](O)(c3c[nH]cn3)C(C)C)ccc2c1	21				
	> 1000			CC(C)[C@](O)(c1ccc2c3c(ccc2c1)C(=O)N(C)C3)c1c[nH]cn1		16.8	7.7	9.8	13.2
270		> 10000	> 1000	CC(C)[C@@](O)(c1ccc2c3c(ccc2c1)C(=O)N(C)C3)c1cnc[nH]1	110				
15		> 10000	13	CC(C)C(O)(c1ccc2c3c(ccc2c1)C(=O)NC3)c1c[nH]cn1 (single isomer, unassigned; (-))					
60		7400	220	CC(C)C(O)(c1ccc2c3c(ccc2c1)C(=O)NC3)c1c[nH]cn1 (stereo in doubt; (+)-27a)	180				
46		5700		CCNC(=O)c1ccc2cc(C(O)(c3c[nH]cn3)C(C)C)ccc2c1 (racemic)	11				
36				CC(C)C(O)(c1ccc2cc3c(cc2c1)CNC3=O)c1c[nH]cn1 (racemic)					
18		6700		CC(C)C(O)(c1ccc2c3c(ccc2c1)C(=O)NC3)c1c[nH]cn1 (racemic)					
16	225	3600		CNC(=O)c1ccc2cc(C(O)(c3c[nH]cn3)C(C)C)ccc2c1 (racemic)	6				
22				CC(C)C(O)(c1ccc2c3c(ccc2c1)C(=O)N(C)C3)c1c[nH]cn1 (racemic)					

SMILES	IC50 [1] [nM]	Ratio IC50 [3]	IC50 [4] [nM]	IC50 [9] [nM]	IC50 [2] [nM]	Activity [5] [%]	Activity [6] [%]	Activity [7] [%]	Activity [8] [%]
CC(=O)c1ccc2cc(C(O)(c3c[nH]cn3)C(C)C)ccc2c1 (racemic)	28	50	1400		14				
CC(C)C(O)(c1ccc2cc3c(cc2c1)CN(C)C3=O)c1c[nH]cn1 (racemic)	19		5400		70				
CNC(=O)c1cc2ccc(C(O)(c3c[nH]cn3)C(C)C)cc2cc1C (racemic)	39		3600		12				
CNC(=O)c1ccc2cc(C(O)(c3c[nH]cn3)C(C)C)ccc2c1C (racemic)	160		> 10000		200				
CC(C)C(O)(c1ccc2cc(C(N)=O)ccc2c1)c1c[nH]cn1 (racemic)	30		3700		< 10				
CC(=O)Nc1ccc2cc(C(O)(c3c[nH]cn3)C(C)C)ccc2c1 (racemic)	39	< 26	< 1000		29				
CC(C)NC(=O)c1ccc2cc(C(O)(c3c[nH]cn3)C(C)C)ccc2c1 (racemic)	75		9300		12				
COC(=O)c1ccc2cc(C(O)(c3c[nH]cn3)C(C)C)ccc2c1 (racemic)	24	58	1400		43				
